Activity calls are given as the source filed them. The calls are words filed in the database; no cut-off is given here.
Columns and labels:
[1] = Inhibition of MGL in African green monkey COS7 cells cytosolic fraction assessed as reduction in 2-arachidonoyl-[3H]-glycerol hydrolysis by scintillation counting method; type: cell-based, Chlorocebus aethiops; conditions: cos-7
COS-7 [2] = test: Inhibition of MGL in African green monkey COS7 cells cytosolic fraction assessed as reduction in 2-arachidonoyl-[3H]-glycerol hydrolysis at 50 uM by scintillation counting method; type: cell-based; conditions: Chlorocebus aethiops
Cannabinoid receptor 1 [3] = target: T1, Cannabinoid receptor 1 (Homo sapiens, UniProt P21554); test: Displacement of [3H]CP-55,940 from human recombinant CB1 receptor expressed in HEK293 cell membranes
T1 sequence (P21554 whole entry): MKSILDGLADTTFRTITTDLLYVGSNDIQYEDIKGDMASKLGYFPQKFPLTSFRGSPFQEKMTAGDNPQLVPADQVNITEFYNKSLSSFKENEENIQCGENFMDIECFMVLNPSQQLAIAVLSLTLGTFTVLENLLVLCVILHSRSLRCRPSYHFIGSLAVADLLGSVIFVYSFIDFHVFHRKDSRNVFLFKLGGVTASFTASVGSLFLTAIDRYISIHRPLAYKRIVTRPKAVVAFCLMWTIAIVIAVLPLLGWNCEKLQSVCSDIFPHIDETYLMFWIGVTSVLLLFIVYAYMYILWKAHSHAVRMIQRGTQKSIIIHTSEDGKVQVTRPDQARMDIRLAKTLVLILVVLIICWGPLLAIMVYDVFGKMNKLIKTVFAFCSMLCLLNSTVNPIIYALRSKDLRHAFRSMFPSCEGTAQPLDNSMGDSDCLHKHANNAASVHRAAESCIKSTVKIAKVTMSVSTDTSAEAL

Cannabinoid receptor 2 [4] = target: T2, Cannabinoid receptor 2 (Homo sapiens, UniProt P34972); test: Displacement of [3H]CP-55,940 from human recombinant CB2 receptor expressed in HEK293 cell membranes
T2 sequence (P34972 whole entry): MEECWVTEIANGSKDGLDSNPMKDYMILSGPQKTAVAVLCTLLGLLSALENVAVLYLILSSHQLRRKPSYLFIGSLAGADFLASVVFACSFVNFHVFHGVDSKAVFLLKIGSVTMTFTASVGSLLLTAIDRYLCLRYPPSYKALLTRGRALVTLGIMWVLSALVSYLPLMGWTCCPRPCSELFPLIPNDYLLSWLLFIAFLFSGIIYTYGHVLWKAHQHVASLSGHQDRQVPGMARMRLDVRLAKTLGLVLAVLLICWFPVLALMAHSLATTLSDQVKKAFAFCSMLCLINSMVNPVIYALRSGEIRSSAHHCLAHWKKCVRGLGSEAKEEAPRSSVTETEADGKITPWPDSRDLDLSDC

Homo sapiens [5] = organism: Homo sapiens; test: Selectivity index, ratio of Ki for human recombinant CB1 receptor to Ki for human recombinant CB2 receptor
Homo sapiens [6] = organism: Homo sapiens; test: Selectivity index, ratio of Ki for human recombinant CB2 receptor to Ki for human recombinant CB1 receptor
Cannabinoid receptor 1 [7] = target: T1, Cannabinoid receptor 1; test: Agonist activity at human recombinant CB1 receptor expressed in CHO cell membranes by [35S]GTPgammaS binding assay; type: functional
Outline: (§1)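 Membranes from CHO cells stably expressing human CB1 or CB2, 50 µg protein per well, in Tris buffer with 100 mM NaCl, 5 mM MgCl2, 1 mM DTT, 1 mM EDTA, 0.1% BSA, pH 7.4. Incubated 60 min at 30°C with 0.1 nM [35S]GTPγS, 30 µM GDP and compound in DMSO. Nonspecific binding defined with 30 µM GTPγS. Filtration and scintillation counting. Percent change relative to DMSO control, n=6. EC50/Emax from sigmoidal fit.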

Cannabinoid receptor 1 [8] = target: T1, Cannabinoid receptor 1; test: Agonist activity at human recombinant CB1 receptor expressed in CHO cell membranes assessed as stimulation of [35S]GTPgammaS binding relative to basal level; type: functional; outline: as §1
Cannabinoid receptor 2 [9] = target: T2, Cannabinoid receptor 2; test: Agonist activity at human recombinant CB2 receptor expressed in CHO cell membranes by [35S]GTPgammaS binding assay; type: functional; outline: as §1
Cannabinoid receptor 2 [10] = target: T2, Cannabinoid receptor 2; test: Agonist activity at human recombinant CB2 receptor expressed in CHO cell membranes assessed as stimulation of [35S]GTPgammaS binding relative to basal level; type: functional; outline: as §1
Mus musculus [11] = test: Antinociceptive activity in Swiss-Webster mouse assessed as reduction in second phase of formalin-induced nociceptive behavior at 3 and 4 mg/kg, ip; type: functional, organism-based; design: dose 4 mg/kg
Outline: (§2)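 Mice received compound or vehicle (0.9% NaCl) i.p. 10 min before formalin (1.25%) injected subcutaneously into the hind paw. Lifting, favouring, licking, shaking and flinching were scored blind as total duration per 5-min bin over 60 min. 8-10 animals per group; one-way ANOVA with Bonferroni test.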

Mus musculus [12] = test: Antinociceptive activity in Swiss-Webster mouse assessed as reduction in second phase of formalin-induced nociceptive behavior at 4 mg/kg, ip after 40 mins; type: functional, organism-based; design: dose 4 mg/kg; outline: as §2
Mus musculus [13] = test: Toxicity in Swiss-Webster mouse formalin-induced pain model assessed as induction of abdominal writhing at >4 mg/kg, ip; type: organism-based, Abdomen; conditions: in vivo; outline: as §2
[14] = target: T3, Transient receptor potential cation channel subfamily V member 1 (Homo sapiens, UniProt Q8NER1); test: Agonist activity at human recombinant TRPV1 expressed in HEK293 cells assessed as increase in intracellular calcium level by fluorescence assay relative to ionomycin; type: cell-based
T3 sequence (Q8NER1 whole entry): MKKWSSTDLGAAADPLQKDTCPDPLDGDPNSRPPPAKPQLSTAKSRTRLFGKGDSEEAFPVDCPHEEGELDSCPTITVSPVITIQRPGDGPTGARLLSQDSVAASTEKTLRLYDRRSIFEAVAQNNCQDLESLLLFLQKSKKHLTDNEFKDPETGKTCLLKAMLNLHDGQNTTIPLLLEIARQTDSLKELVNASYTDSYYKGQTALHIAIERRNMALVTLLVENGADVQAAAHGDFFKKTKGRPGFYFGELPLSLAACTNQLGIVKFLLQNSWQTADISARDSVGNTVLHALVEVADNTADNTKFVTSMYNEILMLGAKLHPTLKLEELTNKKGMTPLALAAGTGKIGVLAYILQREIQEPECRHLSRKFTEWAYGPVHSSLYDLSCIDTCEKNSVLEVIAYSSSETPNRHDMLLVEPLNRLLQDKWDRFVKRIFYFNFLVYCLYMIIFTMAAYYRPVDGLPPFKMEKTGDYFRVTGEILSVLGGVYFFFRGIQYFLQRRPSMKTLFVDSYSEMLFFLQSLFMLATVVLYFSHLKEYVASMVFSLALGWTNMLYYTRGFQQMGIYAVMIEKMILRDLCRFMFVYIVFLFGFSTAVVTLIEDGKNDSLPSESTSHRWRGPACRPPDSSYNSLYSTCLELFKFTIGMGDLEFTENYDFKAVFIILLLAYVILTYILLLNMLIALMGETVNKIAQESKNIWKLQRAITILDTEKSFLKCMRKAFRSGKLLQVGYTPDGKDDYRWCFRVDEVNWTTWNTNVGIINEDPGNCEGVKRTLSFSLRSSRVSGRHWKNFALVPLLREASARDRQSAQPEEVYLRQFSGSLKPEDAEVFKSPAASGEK
Outline: (§3)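 HEK293 cells stably expressing human TRPV1 were loaded with Fluo-4-AM (4 µM, 1 h, room temperature). Cells stirred in Tyrode's buffer pH 7.4; fluorescence read at ex 488/em 516 nm, 25 °C. Wild-type HEK293 response subtracted. Efficacy as percent of 4 µM ionomycin. EC50 from sigmoidal fit, n=3.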

[15] = target: T3, Transient receptor potential cation channel subfamily V member 1; test: Agonist activity at human recombinant TRPV1 expressed in HEK293 cells assessed as increase in intracellular calcium level by fluorescence assay; type: cell-based; outline: as §3
[16] = target: T3, Transient receptor potential cation channel subfamily V member 1; test: Antagonist activity against human recombinant TRPV1 expressed in HEK293 cells assessed as reduction in capsaicin-induced intracellular calcium response pre-incubated 5 mins before capsaicin addition by fluorescence assay; type: cell-based
Outline: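 Human TRPV1-HEK293 cells loaded with Fluo-4 in Tyrode's buffer pH 7.4, 25 °C. Compound added 5 min before 0.1 µM capsaicin. IC50 taken as half-maximal inhibition of the capsaicin-induced [Ca2+]i rise, n=3.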

[17] = target: Transient receptor potential cation channel subfamily A member 1 (Rattus norvegicus) (UniProt Q6RI86); test: Agonist activity at rat recombinant TRPA1 expressed in HEK293 cells assessed as increase in intracellular calcium level by fluorescence assay relative to isothiocyanate; type: cell-based
Transient receptor potential cation channel subfamily A member 1 (Rattus norvegicus), sequence (Q6RI86 whole entry): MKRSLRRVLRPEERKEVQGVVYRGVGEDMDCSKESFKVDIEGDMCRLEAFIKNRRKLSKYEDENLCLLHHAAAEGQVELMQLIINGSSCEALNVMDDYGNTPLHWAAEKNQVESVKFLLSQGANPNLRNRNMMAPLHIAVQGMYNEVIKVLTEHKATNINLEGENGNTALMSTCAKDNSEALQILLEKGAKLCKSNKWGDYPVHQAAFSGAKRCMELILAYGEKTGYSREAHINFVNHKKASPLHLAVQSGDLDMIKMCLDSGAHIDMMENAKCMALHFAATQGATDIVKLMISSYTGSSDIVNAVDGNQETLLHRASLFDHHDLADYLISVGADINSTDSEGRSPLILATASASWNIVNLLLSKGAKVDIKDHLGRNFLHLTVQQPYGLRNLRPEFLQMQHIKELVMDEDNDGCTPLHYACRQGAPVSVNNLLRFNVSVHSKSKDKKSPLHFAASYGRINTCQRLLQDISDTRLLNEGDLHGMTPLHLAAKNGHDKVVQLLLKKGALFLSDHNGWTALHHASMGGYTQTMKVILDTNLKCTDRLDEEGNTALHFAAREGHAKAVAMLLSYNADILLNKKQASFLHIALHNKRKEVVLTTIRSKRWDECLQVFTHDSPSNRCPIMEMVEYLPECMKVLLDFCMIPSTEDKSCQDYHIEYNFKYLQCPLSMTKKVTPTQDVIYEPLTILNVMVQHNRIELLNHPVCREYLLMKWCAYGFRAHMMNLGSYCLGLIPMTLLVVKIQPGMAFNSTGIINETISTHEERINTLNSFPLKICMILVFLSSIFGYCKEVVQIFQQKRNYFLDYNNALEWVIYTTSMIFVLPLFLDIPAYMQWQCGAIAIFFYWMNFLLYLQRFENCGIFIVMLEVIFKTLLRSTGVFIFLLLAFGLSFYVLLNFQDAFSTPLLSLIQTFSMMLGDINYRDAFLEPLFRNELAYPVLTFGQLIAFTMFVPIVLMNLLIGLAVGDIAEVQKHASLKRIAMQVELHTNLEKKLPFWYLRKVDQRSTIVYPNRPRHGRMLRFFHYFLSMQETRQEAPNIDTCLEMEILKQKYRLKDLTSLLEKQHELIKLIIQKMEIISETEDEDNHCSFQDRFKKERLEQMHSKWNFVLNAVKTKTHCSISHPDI
Outline: (§4)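 HEK293 cells stably expressing rat TRPA1 were loaded with Fluo-4-AM (4 µM, 1 h, room temperature). Cells stirred in Tyrode's buffer pH 7.4; [Ca2+]i fluorescence read at ex 488/em 516 nm, 25 °C. Wild-type HEK293 response subtracted. Efficacy as percent of 100 µM allyl isothiocyanate. EC50 from sigmoidal fit, n=3.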

[18] = target: T4, Transient receptor potential cation channel subfamily A member 1 (Rattus norvegicus, UniProt Q6RI86); test: Agonist activity at rat recombinant TRPA1 expressed in HEK293 cells assessed as increase in intracellular calcium level by fluorescence assay; type: cell-based; outline: as §4
T4 sequence (Q6RI86 whole entry): as above

[19] = target: T4, Transient receptor potential cation channel subfamily A member 1; test: Antagonist activity at rat recombinant TRPA1 expressed in HEK293 cells assessed as reduction in isothiocynate-induced increase in intracellular calcium response by fluorescence assay; type: cell-based
Outline: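 Rat TRPA1-HEK293 cells loaded with Fluo-4 in Tyrode's buffer pH 7.4, 25 °C. Compound given as a 5 min pre-incubation before 100 µM allyl isothiocyanate. IC50 for half-maximal inhibition of the agonist-evoked [Ca2+]i rise, n=3.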

[20] = Cytotoxicity against mouse NIH/3T3 cells after 24 hrs by neutral red assay; type: cell-based; conditions: NIH3T3, 24 h
Outline: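 NIH3T3 mouse fibroblasts in DMEM with 10% FCS were seeded and after 24 h exposed to compound in DMSO (5-200 µM, six replicates) for 24 h. Viability measured by neutral red uptake (3 h dye incubation, then acetic acid/ethanol extraction). IC50 derived.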

[21] = target: T5, Fatty-acid amide hydrolase 1 (Rattus norvegicus, UniProt P97612); test: Inhibition of FAAH in rat brain membranes assessed as reduction in [14C] anandamide hydrolysis by scintillation counting method; type: cell membranes, Membrane
T5 sequence (P97612 whole entry): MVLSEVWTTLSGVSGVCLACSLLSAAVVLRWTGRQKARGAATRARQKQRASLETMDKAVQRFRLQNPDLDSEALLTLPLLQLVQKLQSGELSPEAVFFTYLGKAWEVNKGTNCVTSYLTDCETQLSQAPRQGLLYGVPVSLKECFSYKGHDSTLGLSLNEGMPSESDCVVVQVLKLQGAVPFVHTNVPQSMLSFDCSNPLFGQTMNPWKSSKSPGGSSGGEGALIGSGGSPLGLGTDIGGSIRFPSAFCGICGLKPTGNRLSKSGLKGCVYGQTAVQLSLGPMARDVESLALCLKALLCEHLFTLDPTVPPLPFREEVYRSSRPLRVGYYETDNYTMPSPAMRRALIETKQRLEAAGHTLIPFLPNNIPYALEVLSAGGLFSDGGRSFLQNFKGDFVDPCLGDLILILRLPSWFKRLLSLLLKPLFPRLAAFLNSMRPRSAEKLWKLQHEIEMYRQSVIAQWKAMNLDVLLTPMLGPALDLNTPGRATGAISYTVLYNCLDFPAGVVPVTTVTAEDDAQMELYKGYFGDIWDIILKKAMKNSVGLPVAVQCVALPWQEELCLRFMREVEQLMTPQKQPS

COS-7 [22] = test: Inhibition of MGL in African green monkey COS7 cells cytosolic fraction assessed as reduction in 2-arachidonoyl-[3H]-glycerol hydrolysis at 10 uM by scintillation counting method; type: cell-based; conditions: Chlorocebus aethiops
[23] = target: T6, Fatty-acid amide hydrolase 1 (Rattus norvegicus) (UniProt P97612); test: Inhibition of FAAH in rat brain membranes assessed as reduction in [14C] anandamide hydrolysis at 10 uM by scintillation counting method; type: cell membranes; conditions: Membrane
T6 sequence (whole entry): T5 sequence (P97612 whole entry)

COS-7 [24] = test: Inhibition of MGL in African green monkey COS7 cells cytosolic fraction assessed as reduction in 2-arachidonoyl-[3H]-glycerol hydrolysis at 1 uM by scintillation counting method; type: cell-based; conditions: Chlorocebus aethiops

Compound | IC50 [1] [nM] | Imax (COS-7 [2]) [%] | Ki (Cannabinoid receptor 1 [3]) [nM] | Ki (Cannabinoid receptor 2 [4]) [nM] | Ratio Ki (Homo sapiens [5]) | Ratio Ki (Homo sapiens [6]) | also measured
CCCCCCc1ccc(O)cc1OCCCCCCCCCCCN1C(=O)c2ccccc2C1=O | > 50000 | 16.3 |  |  |  |  | 
CCCCCc1cc(O)cc(OCCCCCCCCCN2C(=O)c3ccccc3C2=O)c1 | > 50000 | 16.8 |  |  |  |  | 
C=CCNC(=O)CCCCCCCOc1cc(O)cc(C(C)(C)CCCCCC)c1 |  |  | 7.22 | 7.36 | 0.98 | 1.02 | EC50 (Cannabinoid receptor 1 [7]): 138 nM; Emax (Cannabinoid receptor 1 [8]): 60.6%; EC50 (Cannabinoid receptor 2 [9]): 44.7 nM; Emax (Cannabinoid receptor 2 [10]): 13.4%; Activity (Mus musculus [11]): Active; Activity (Mus musculus [12]): Active; Activity (Mus musculus [13]): Toxic; Efficacy [14]: 18.6%; EC50 [15]: 6900 nM; IC50 [16]: 23900 nM; Efficacy [17]: 51.3%; EC50 [18]: 2700 nM; IC50 [19]: 7400 nM; IC50 [20]: 188000 nM
CCCCCc1cc(O)cc(OCCCCCCCCCCC(=O)NN2CCCCC2)c1 | > 10000 |  | 1780 | 678 | 2.63 | 0.38 | IC50 [21]: > 10000 nM; Imax (COS-7 [22]): 41.6%; Imax [23]: 41%
CCCCCCC(C)(C)c1cc(O)cc(OCCCCCCCCCN2C(=O)c3ccccc3C2=O)c1 | > 50000 | 18.8 |  |  |  |  | 
CCCCCCC(C)(C)c1ccc([C@@H]2C[C@H](O)CC[C@H]2CCCO)c(O)c1 |  |  |  |  |  |  | Emax (Cannabinoid receptor 1 [8]): 72.1%; Emax (Cannabinoid receptor 2 [10]): 66.5%
CCCCCc1cc(O)cc(OCCCCCCCCCCC(=O)NC(CO)CO)c1 |  |  | > 10000 | 540 | > 18.5 | < 0.05 | 
CCCCCCC(C)(C)c1cc(O)cc(OCCCCCCCC(=O)N[C@H](C)CO)c1 |  |  | 17.2 | 50.2 | 0.34 | 2.92 | IC50 [20]: 69000 nM
CCCCCc1cc(O)cc(OCCCCCCCCCCC(=O)NN(C)C)c1 | > 10000 |  | 845 | 183 | 4.63 | 0.22 | IC50 [21]: > 10000 nM; Imax (COS-7 [22]): 42.9%; Imax [23]: 28.2%
CCCCCCc1ccc(O)cc1OCCCCCCCCCCC(=O)NC(CO)CO |  |  | > 10000 | 2370 | > 4.22 | < 0.24 | 
CCCCCCc1ccc(OCCCCCCCCCCCN2C(=O)c3ccccc3C2=O)cc1O | > 50000 | 14.3 |  |  |  |  | 
CCCCCc1cc(O)cc(OCCCCCCCCCCC(=O)NCC(F)(F)F)c1 |  |  | 438 | 96.3 | 4.55 | 0.22 | 
CCCCCc1cc(O)cc(OCCCCCCCCCN[C@H](C)CO)c1 |  |  | 1060 | 1520 | 0.7 | 1.43 | 
CCCCCc1cc(O)cc(OCCCCCCCCCCCN2C(=O)c3ccccc3C2=O)c1 | > 50000 | 15.9 |  |  |  |  | 
CCCCCCC(C)(C)c1cc(O)cc(OCCCCCCCC(=O)NCC(F)(F)F)c1 |  |  | 397 | 27.9 | 14.2 | 0.07 | 
CCCCCCC(C)(C)c1cc(O)cc(OCCCCCCCCCCCN2C(=O)c3ccccc3C2=O)c1 | > 50000 | 14.4 |  |  |  |  | 
CCCCCc1cc(O)cc(OCCCCCCCCCCC(=O)Nc2ccccc2)c1 |  |  | > 10000 | 128 | > 78.2 | < 0.01 | EC50 (Cannabinoid receptor 2 [9]): 701 nM; Emax (Cannabinoid receptor 2 [10]): -14.4%
CCCCCCCCCCC[C@@H](C[C@@H]1OC(=O)[C@H]1CCCCCC)OC(=O)CNC=O |  |  |  |  |  |  | Imax (COS-7 [24]): 60%
